Screening data from PubChem BioAssay.
PTEN del growth – suppresses growth of cells with PTEN deletion | HCT116 PTEN-null viability, CellTiter-Glo, 60 h; stronger effect = lower value | viability, % at 10 µM | actives 1.2% (n = 140,000) | AID 827;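 active means viability at or below a set limit, 4 SD under the median of all tested compounds, cut at about 3.7% in these data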;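 further: PTEN knockout HCT116 line with beta catenin targeted HCT116 as companion control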
HCT116 bCat-KO – beta-catenin-lacking colon tumor cell growth suppression; HCT116 beta-catenin knockout viability, CellTiter-Glo, 60 h; stronger effect = lower value; viability, % at 10 µM; actives 1.5% (n = 140,000);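 active means viability at or under a set limit, the compound median less 4 SD, cut at about 6% in these data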;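 further: 0% = Hyamine 1622 control at 20 µM and 100% = untreated cell control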
TNAP act hi DEA – activators of human TNAP at high phosphate acceptor concentration; purified TNAP, CDP-star luminescence, 1 M DEA, 30 min; stronger effect = higher value; 0 = EDTA background, 1 = DMSO-only activity; activation factor at 20 µM; 200,000 tested, under 10 active; AID 1136;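 active means activation factor at least 2 at 20 µM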
Target sequence (P05186 whole entry, looked up): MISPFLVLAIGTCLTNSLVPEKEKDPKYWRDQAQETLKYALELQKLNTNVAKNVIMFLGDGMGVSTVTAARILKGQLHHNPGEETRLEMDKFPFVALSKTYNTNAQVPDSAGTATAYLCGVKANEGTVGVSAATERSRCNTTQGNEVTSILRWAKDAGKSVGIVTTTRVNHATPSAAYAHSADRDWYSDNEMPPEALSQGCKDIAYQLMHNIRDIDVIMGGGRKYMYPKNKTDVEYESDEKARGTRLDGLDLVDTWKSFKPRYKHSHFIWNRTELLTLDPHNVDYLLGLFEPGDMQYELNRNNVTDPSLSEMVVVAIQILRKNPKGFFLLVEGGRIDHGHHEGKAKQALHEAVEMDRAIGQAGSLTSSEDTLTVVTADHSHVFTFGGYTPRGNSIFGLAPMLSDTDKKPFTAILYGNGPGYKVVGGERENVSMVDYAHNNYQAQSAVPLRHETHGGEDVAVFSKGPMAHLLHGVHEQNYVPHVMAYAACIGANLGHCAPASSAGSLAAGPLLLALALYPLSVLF
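system = human TNAP | amount = enzyme diluted 1/800 final | reagent = 100 µM CDP-star substrate | signal = luminescent substrate turnover signal | dosing = one dose, 20 µM | benchmarks = EDTA negative control, DMSO positive control | measure = activation factor | timing = 30 min reaction, room temperature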
TNAP inh hi DEA – TNAP (human) inhibition, high acceptor; AID 1135; actives 0.03% (n = 200,000); purified TNAP, CDP-star luminescence, 1 M DEA; inhibition, % at 20 µM; P05186;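 active means over 50% inhibition of tissue-nonspecific alkaline phosphatase at 20 µM in the single-dose screen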;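 further: plate controls were DMSO wells for no effect and EDTA-quenched wells as full inhibition for full effect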
L major viab – inhibitors of Leishmania major promastigote growth; Leishmania major promastigotes, resazurin fluorescence viability; inhibition, % at 10 µM; actives 9% (n = 200,000); in the data active means inhibition above about 50%;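 further: promastigotes grown with compound for 44 hours at 28 °C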
TNAP inh no acc – inhibitors of human TNAP without phosphate acceptor; actives 0.26% (n = 200,000); inhibition, % at 20 µM; P05186; purified TNAP, CDP-star luminescence, 30 min;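 active means tissue-nonspecific alkaline phosphatase inhibition above about 50% at 20 µM in the single-dose screen, limit read from the data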;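 further: 0% = DMSO negative control and 100% = EDTA positive control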
* hit, by the source's call; x = no result shown. Only some compounds are listed: those with a hit (about 9.6% of all), similar ones and a draw of the others.

SMILES | PTEN del growth | HCT116 bCat-KO | TNAP act hi DEA | TNAP inh hi DEA | L major viab | TNAP inh no acc
COc1ccc2cc(/C=C/C(=O)c3ccco3)c(Cl)nc2c1 | 42 | 47 | 1.1 | -6 | 44 | -3
CC(C)c1ccc(NC(=O)c2cccc(Br)c2)cc1 | x | x | 1.1 | -6 | 2 | -8
CC1Cc2ccccc2N1C1=NS(=O)(=O)c2ccccc21 (stereo not given) | 103 | 96 | 1 | -5 | 0 | -14
CCc1ccc2c(c1)/C(=N/N(C)C(=S)NC)C(=O)N2 | 78 | 51 | 1 | -2 | 5 | 1
Cc1c(C#N)c2ccccc2n1CC(=O)NCCc1c[nH]c2ccccc12 | 70 | 73 | 1 | -4 | 27 | -12
Cc1csc(NC(=O)CSc2nnc(Cc3cccn3C)n2CCc2ccccc2)n1 | 78 | 84 | 1 | 0 | 51* | -1
O=C(Nc1nc(-c2ccccn2)cs1)c1ccc2c(c1)OCCO2 | x | x | 1 | -4 | 99* | -10
O=C(Nc1cccs1)OCCN1CCN(Cc2ccccc2)CCC1=O | 104 | 90 | 1.1 | -8 | -6 | -11
COc1ccc(-n2c(=S)[nH]c3cc(C(=O)NCCCN4CCCC4=O)ccc3c2=O)c(OC)c1 | 91 | 101 | 1.1 | -5 | -4 | -9
Cc1cc(C(C)(C)C)ccc1OCCN1CCCC1 | 73 | 75 | 1 | -4 | 96* | -16
CSc1nc2ccc(NS(=O)(=O)c3cccc(Cl)c3Cl)cc2s1 | 108 | 92 | 1 | -2 | -6 | -1
COC(=O)N/N=C/c1cc(C)n(-c2cccc3ccccc23)c1C | 85 | 88 | 1 | 4 | 67* | -4
CCOC(=O)C1=C(C)NC(C)=C(C(=O)OCC)C1C(=O)OCC(=O)c1ccc2c(c1)OCCO2 | 74 | 79 | 1.1 | -6 | 65* | -8
Cc1ccc(C(C)(C)C)c(OCCN2CCCC2)c1 | 76 | 80 | 1 | 4 | 4 | -10
CC(C)C(=O)N1CCN(c2ccc(NC(=O)c3ccc([N+](=O)[O-])o3)cc2Cl)CC1 | x | x | 1 | -1 | 101* | -8
Cc1oc2cc(O)ccc2c(=O)c1-c1cnn(-c2ccccc2)c1 | 69 | 74 | 1 | -1 | 14 | 1
CC(Nc1[nH]c(=O)n(C)c(=O)c1N=O)c1ccccc1 (stereo not given) | x | x | 1 | 1 | -1 | -5
CC(C1CCN(Cc2nc(C3CC3)no2)CC1)N1CCOCC1 (stereo not given) | x | x | 1 | 0 | 78* | -3
O=C(CC1CS(=O)(=O)CC1CC(=O)Oc1ccccc1F)Oc1ccccc1F (stereo not given) | 98 | 106 | 1 | 0 | -4 | 0
COc1cc(C)c(S(=O)(=O)Nc2ccccc2F)cc1C | 75 | 69 | 1 | -2 | 10 | -9
CCc1nc(Sc2nnnn2-c2ccccc2)c2c3c(sc2n1)CCCC3 | 3.1* | 4.9* | 1.1 | -6 | 98* | -15
Cc1nc2cc(C(=O)NCc3cccnc3)ccc2n1-c1ccc(F)cc1F | x | x | 1 | -2 | -4 | -17
Cc1cccc(C)c1N(CC(=O)Nc1cc(Cl)ccc1Oc1ccccc1)S(C)(=O)=O | 40 | 64 | 1 | -3 | 10 | -8
O=C(NCc1cccnc1)/C(=C/c1ccc(-c2cccc(Cl)c2)o1)S(=O)(=O)c1ccccc1 | 1.6* | 1.8* | 1.1 | -8 | 100* | -12
O=C(NCC1CCCO1)c1ccc(N2CCCCC2)nc1 (stereo not given) | 105 | 87 | 1 | -2 | -3 | -8
SMILES | PTEN del growth | HCT116 bCat-KO | TNAP act hi DEA | TNAP inh hi DEA | L major viab | TNAP inh no acc
CCSc1ncnc2sc(C)c(C)c12 | 85 | 95 | 1 | 0 | -2 | -7
CCCNC(=O)c1nnsc1S(=O)c1ccc(Cl)cc1 (stereo not given) | x | x | 1 | -2 | 100* | -11
Cc1ccc(NS(=O)(=O)c2cccc(C(=O)N/N=C/c3c(C)nn(-c4ccccc4)c3N3CCCC3)c2)c(C)c1 | 71 | 78 | 1 | 2 | 64* | -8
Cc1cccc(N2CCN(C(=S)Nc3ccc4nc(N5CCN(C)CC5)cc(C)c4c3)CC2C)c1 (stereo not given) | x | x | 1 | -1 | 98* | 10
COc1cnc(-c2ccccn2)nc1Sc1ccc(F)cc1 | x | x | 1 | -4 | 94* | -12
CCO[C@@H]1OC(C(=O)NCc2ccccc2)=C[C@H](C2CCCCC2)[C@H]1CCCO | x | x | 1 | 1 | 51* | 0
Cc1cccc(-n2c(=S)[nH]c3c(oc4ccccc43)c2=O)c1 | 90 | 99 | 1.1 | -6 | 58* | -9
CCN1C(=O)c2cccc3c(NC(=O)c4ccccc4)ccc1c23 | 77 | 90 | 1 | -2 | 91* | -4
Cc1ccc(CN2CCN(Cc3cccc(-n4cccn4)c3)CC2CCO)cc1 (stereo not given) | x | x | 1 | 1 | 80* | 3
O=S(=O)(Nc1cc(Sc2cccc3cccnc23)c(O)c2ccccc12)c1ccc(F)cc1 | 1.4* | 1.3* | 0.9 | 6 | 100* | 32
COCCN(Cc1ccccc1)C(=S)Nc1ccc(Cl)cc1 | x | x | 1.1 | -6 | 46 | -15
COCCn1nnnc1C(c1ccccc1OC)N1CCc2ccccc2C1 (stereo not given) | x | x | x | x | 85* | x
Cc1nn(-c2ccccc2)c(C)c1/C=N/NC(=O)c1cc(-c2cccs2)[nH]n1 | 16 | 21 | 0.9 | 12 | 24 | 84*
COc1ccc(NS(=O)(=O)c2cccc(C(=O)O)c2)cc1 | 99 | 99 | 1 | -4 | -5 | 4
COc1ccc(N(CC(=O)Nc2cccc(N(C)S(C)(=O)=O)c2)S(=O)(=O)c2ccc(C)cc2)cc1 | x | x | 1.1 | -13 | 67* | -54
O=C(C#Cc1cccc([N+](=O)[O-])c1)c1ccccc1 | 3.7* | 8 | 1 | 4 | 11 | -9
O=C(NCc1ccccn1)C1CCN(S(=O)(=O)c2ccccc2)CC1 | 94 | 95 | 1.1 | -7 | -3 | -18
O=C(CN1C(=O)c2cccc3cccc1c23)N1CCN(Cc2ccc3c(c2)OCO3)CC1 | 76 | 84 | 1 | 0 | 88* | -7
Cc1ccsc1/C=N/N1CCN(c2ccccc2)CC1 | 85 | 90 | 1 | -1 | 53* | -7
Cc1cccc(-c2noc(CN(C(=O)c3c(-c4ccccc4Cl)noc3C)C(C)C)n2)c1 | 57 | 49 | 1.1 | -8 | 16 | -13
Cc1c(Cl)ccc2sc(NC(=O)CN3C(=O)c4ccccc4C3=O)nc12 | 0.5* | 0.8* | 1 | 1 | -2 | -2
CCC(CC)NC(=O)c1cccc(Oc2ccccc2)c1 | x | x | 1 | -5 | 4 | -4
Cc1nc2cccc(C(=O)Oc3ccc([N+](=O)[O-])cc3)c2o1 | x | x | 0.9 | 7 | -2 | -5
